Test [1] in a line: Cytotoxicity in uninfected dog kidney (MDCK) cells. In kind it is cell-based. As to conditions: Canis lupus familiaris. The method, boiled down:
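Dividing MDCK cells seeded at 2 × 10^4 cells/well in 24-well plates; compound added to growth medium at various concentrations. Cell growth compared with untreated controls over 4 days incubation (3-4 cell doublings).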

In a further test the test system is Influenza A virus. As to the kind of experiment: Antiviral activity against Influenza virus (A/Sweden/3/50/ (H1N1)) in dog kidney (MDCK) cells expressed. Format: functional, organism-based. Put shortly: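 Plaque reduction assay. Confluent MDCK monolayers were infected with 50-150 PFU in the presence of compound, then overlaid with nutrient agarose containing 0.1 µg/mL trypsin, 100 µg/mL DEAE-dextran and compound. After 3-4 days at 36 °C, cells were formalin-fixed and methyl violet-stained, and plaques were counted as % of the untreated infected control, in triplicate. IC50 came from mean-versus-log concentration curves.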

In the case of `Cc1nc(N)nc2c1ncn2[C@@H]1O[C@H](CO)[C@@H](O)[C@H]1F`, the values for the IC50 (in test [1]; in the test on Influenza A virus) were greater than 500 µM and greater than 100 µM, respectively.

In the case of `CCOc1nc(N)nc2c1ncn2[C@@H]1O[C@H](CO)[C@@H](O)[C@H]1F`, the values for the IC50 (in test [1]; in the test on Influenza A virus) were greater than 500 µM and 29 µM, respectively.

`OC[C@H]1O[C@@H](n2cnc3c(NC4CC4)ncnc32)[C@H](F)[C@@H]1O`: the IC50 in test [1] was greater than 500 µM; in the test with Influenza A virus it was greater than 100 µM.

For the compound `CCCOc1nc(N)nc2c1ncn2[C@@H]1O[C@H](CO)[C@@H](O)[C@H]1F`, the values for the IC50 (in test [1]; with Influenza A virus) were greater than 500 µM and 36 µM, respectively.

On to `Nc1nc(Cl)c2ncn([C@@H]3O[C@H](CO)[C@@H](O)[C@H]3F)c2n1`, for which the IC50 was greater than 500 µM in test [1] and 17 µM with Influenza A virus.

On to `Nc1ncnc2c1ncn2[C@@H]1O[C@H](CO)[C@@H](O)[C@H]1F` [2'-BETA-FLUORO-2',3'-DEOXYADENOSINE], for which the IC50 in test [1] worked out at 320 µM; with Influenza A virus, 52 µM.

For the compound `Cc1nc(N)c2ncn([C@@H]3O[C@H](CO)[C@@H](O)[C@H]3F)c2n1`, the IC50 was greater than 500 µM in test [1] and greater than 100 µM with Influenza A virus.

As for `Nc1nc(I)c2ncn([C@@H]3O[C@H](CO)[C@@H](O)[C@H]3F)c2n1`, the IC50 in test [1] amounted to 300 µM; in the test on Influenza A virus, 23 µM.

For `CSc1nc(N)nc2c1ncn2[C@@H]1O[C@H](CO)[C@@H](O)[C@H]1F`, the IC50 in test [1] was greater than 500 µM; in the test with Influenza A virus, greater than 100 µM.

`Nc1nc(NC2CC2)c2ncn([C@@H]3O[C@H](CO)[C@@H](O)[C@H]3F)c2n1`: the IC50 in test [1] is greater than 500 µM; in the test on Influenza A virus, 72 µM.

With `CSc1ncnc2c1ncn2[C@@H]1O[C@H](CO)[C@@H](O)[C@H]1F`, the IC50 in test [1] is greater than 500 µM; with Influenza A virus, greater than 100 µM.

As to `Nc1nc(N)c2ncn([C@@H]3O[C@H](CO)[C@@H](O)[C@H]3F)c2n1`, the IC50 in test [1] was greater than 500 µM; with Influenza A virus it was 15 µM.

In the case of `COc1nc(N)c2ncn([C@@H]3O[C@H](CO)[C@@H](O)[C@H]3F)c2n1`, the IC50 in test [1] was greater than 500 µM; with Influenza A virus it was greater than 100 µM.

Regarding `COc1nc(N)nc2c1ncn2[C@@H]1O[C@H](CO)[C@@H](O)[C@H]1F`, the IC50 in test [1] was greater than 500 µM; in the test on Influenza A virus, 16 µM.

For `CCOc1ncnc2c1ncn2[C@@H]1O[C@H](CO)[C@@H](O)[C@H]1F`, the figures for the IC50 (in test [1]; with Influenza A virus) were greater than 500 µM and greater than 100 µM, respectively.

Take `Nc1nc(F)nc2c1ncn2[C@@H]1O[C@H](CO)[C@@H](O)[C@H]1F`: the IC50 is 120 µM in test [1] and greater than 100 µM in the test on Influenza A virus.

`Nc1ncc2ncn([C@@H]3O[C@H](CO)[C@@H](O)[C@H]3F)c2n1`: the values for the IC50 (in test [1]; in the test with Influenza A virus) were greater than 500 µM and greater than 100 µM, respectively.

For `COc1ncnc2c1ncn2[C@@H]1O[C@H](CO)[C@@H](O)[C@H]1F`, the IC50 in test [1] was greater than 500 µM; in the test with Influenza A virus, greater than 100 µM.

With `OC[C@H]1O[C@@H](n2cnc3c(O)ncnc32)[C@H](F)[C@@H]1O`, the results for the IC50 (in test [1]; in the test on Influenza A virus) were greater than 500 µM and greater than 100 µM, respectively.

These data come from ChEMBL document CHEMBL1126663, “Purine 2'-deoxy-2'-fluororibosides as antiinfluenza virus agents” (J Med Chem, 1993).
